Laboratory results as given in PMC8184462 (Annals of Translational Medicine, 2021).

Experiments:
[1] = system: T790M-mutant NSCLC cell line H1975; conditions: ref [14],[15]; cited from earlier work
NSCLC = conditions: ref [15], cited from earlier work
[2] = system: NSCLC HCC827 cell line harboring EGFR-sensitive mutants; conditions: ref [14],[15]; cited from earlier work
[3] = system: T790M-mutant NSCLC cell line LU1868; conditions: ref [14],[15]; cited from earlier work
[4] = Plasma pharmacokinetics of unlabeled almonertinib and metabolite HAS-719; format: in vivo, human
Method in brief: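 Four healthy fasted male volunteers received one oral [14C]-labeled suspension of the test compound (110 mg/50 µCi) and ate lunch 4 h after dosing. Blood (7 mL) was drawn predose and at 1–504 h, centrifuged (3,000 rpm, 10 min) and stored at –20 °C. Parent and metabolite were quantified by validated LC-MS/MS. Noncompartmental parameters are reported as mean ± SD.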

[5] = format: in vivo, human
Method in brief: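 Urine and feces were collected until cumulative recovery exceeded 80% of dose and fell below 1% of dose per day on 2 consecutive days. Radioactivity was counted by liquid scintillation: urine directly, feces after homogenization with solvent and combustion with CO2 trapping. Each interval's excretion was expressed relative to the actual administered radioactivity (vial content minus residue), then summed cumulatively.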

C=CC(=O)Nc1cc(Nc2nccc(-c3cn(C4CC4)c4ccccc34)n2)c(OC)cc1N(C)CCN(C)C [HS-10296, almonertinib]
Growth inhibition [1]: potently inhibited the growth
Tolerability (NSCLC; 26 patients, 55, 110, 220, 260 mg, single or multiple dose): well tolerated
Dose linearity of metabolism (NSCLC; 55–260 mg): linear trend
Antitumor activity (NSCLC; NSCLC patients, dose-escalation cohort): preliminary antitumor activity
Growth inhibition [2]: potently inhibited the growth
Growth inhibition [3]: potently inhibited the growth
CL/F ([4]; LC-MS/MS, single oral 110 mg/50 µCi, mean±SD): 36.8 ± 10.8 L/h
AUC(0-inf) ([4]; male, human, po, 110 mg): 3160 ng·h/mL
AUC(0-t) ([4]; male, human, po, 110 mg): 2900 ng·h/mL
Cmax ([4]; male, human, po, 110 mg): 119 ± 27.7 ng/mL
Tmax ([4]; male, human, po, 110 mg): 5.25 ± 3.2 h
Vd/F ([4]; male, human, po, 110 mg): 1270 L
half-life ([4]; male, human, po, 110 mg): 25 ± 6.41 h
Main excretion route ([5]; 0–504 hours): mainly excreted via feces
Cumulative excretion rate of drug TRA (urine + feces) ([5]; 0–504 hours after administration, % of dose): 90.19%±4.18%
Cumulative excretion rate in feces ([5]; 0–504 hours, % of dose): 84.75%±3.35%
Cumulative excretion rate in urine ([5]; 0–504 hours, % of dose): 5.44%±0.83%
